In PMC6045484 (ACS Omega, 2018):
In brackets after ≈: the same amount, converted by molar mass. Entries after “also recorded” stand apart in the source; their conditions may differ.

What was measured:
[1] = system: P. falciparum (D6); experiment: in vitro antimalarial activity, plasmodial LDH; assay type: cell-based, Plasmodium falciparum; conditions: Plasmodium falciparum, D6, 72 h, read-out: P. falciparum (D6) IC50
[2] = system: P. falciparum (W2); experiment: in vitro antimalarial activity, plasmodial LDH; assay type: cell-based, Plasmodium falciparum; conditions: for IC50: Plasmodium falciparum, W2, 72 h, read-out: P. falciparum (W2) IC50, CQ-resistant W2 strain, 72 h
In short: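 P. falciparum-infected erythrocytes (2% parasitemia, 2% hematocrit) in RPMI 1640 with 10% human serum and 60 μg/mL amikacin. Exposed to test compound dilutions for 72 h at 37 °C under 90% N2/5% O2/5% CO2. LDH measured with Malstat reagent (30 min, room temperature), then NBT/PES for 1 h in the dark, stopped with 5% acetic acid, read at 650 nm. IC50 from dose-response curves.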

[3] = system: SK-MEL, KB, BT-549, SK-OV-3, VERO and LLC-PK1 cells; experiment: cytotoxicity, neutral red uptake assay; assay type: cell-based, mammalian; conditions: highest test concentration 4760 ng/mL
In short: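 Cells seeded at 25 000/well and allowed 24 h to reach confluence. Test compound was then added and incubated 48 h. Viable cells were counted by a modified neutral red uptake method. The panel was four human cancer lines and two noncancerous mammalian kidney lines. Doxorubicin served as positive control and DMSO as negative control.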

[4] = system: P. berghei (sensitive strain); experiment: blood-schizontocidal activity against P. berghei infection in mice; assay type: in vivo, Plasmodium berghei; conditions: Swiss mice
In short: (§1)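 Swiss mice of either sex (about 15–20 g, same age), six per group, inoculated intraperitoneally on day 0 with 1 × 10^7 infected erythrocytes from a donor mouse. Oral test compound at 100, 50, 25 or 10 mg/kg, CQ diphosphate (10 mg/kg/day × 4) or vehicle started 4 h later, on D0 to D+3. Giemsa tail-blood smears on D+4 and D+7. Curative: parasites eliminated, no relapse, all mice surviving to D+60.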

[5] = system: multidrug-resistant P. yoelii nigeriensis; experiment: blood-schizontocidal activity against P. yoelii nigeriensis infection in mice; assay type: in vivo, Plasmodium yoelii nigeriensis; conditions: Swiss mice
In short: as §1

[6] = system: L. donovani promastigotes; experiment: in vitro antileishmanial activity, alamarBlue assay; assay type: cell-based, Leishmania donovani; conditions: Leishmania donovani, 48 h; for IC50: read-out: L. donovani IC50, promastigotes, 48 h; for IC90: read-out: L. donovani IC90, promastigotes, 48 h
[7] = system: C. albicans ATCC90028; experiment: in vitro antifungal activity; assay type: cell-based, Candida albicans; conditions: Candida albicans; for IC50: ATCC90028, read-out: C. albicans IC50; for MFC: ATCC90028, read-out: C. albicans MFC; for MIC: ATCC90028, read-out: C. albicans MIC
In short: (§2)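 Modified NCCLS broth method in Sabouraud dextrose. Inoculum set by OD630 to 1.5 × 10^3 CFU/mL. Test compound serially diluted in 20% DMSO/saline, duplicate wells, up to 20 μg/mL. Incubated 70–74 h at 35 °C; 530 nm read before and after. IC50 is 50% growth inhibition; MIC is no detectable growth. MFC from clear wells subcultured on agar. Amphotericin B control.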

[8] = system: C. neoformans ATCC90113; experiment: in vitro antifungal activity; assay type: cell-based, Cryptococcus neoformans; conditions: Cryptococcus neoformans; for IC50: ATCC90113, read-out: C. neoformans IC50; for MFC: ATCC90113, read-out: C. neoformans MFC; for MIC: ATCC90113, read-out: C. neoformans MIC
In short: as §2

[9] = system: A. fumigatus ATCC 90906; experiment: in vitro antifungal activity; assay type: cell-based, Aspergillus fumigatus; conditions: Aspergillus fumigatus; for IC50: ATCC90906, read-out: A. fumigatus IC50; for MFC: ATCC90906, read-out: A. fumigatus MFC; for MIC: ATCC90906, read-out: A. fumigatus MIC
In short: as §2

[10] = system: SA (ATCC29213); experiment: in vitro antibacterial activity; assay type: cell-based; conditions: Staphylococcus aureus; for IC50: ATCC29213, read-out: IC50 (concentration that affords 50% growth inhibition), SA; for MBC: ATCC29213, read-out: MBC (minimum bactericidal concentration), SA; for MIC: ATCC29213, read-out: MIC, SA
In short: (§3)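 Test compound serially diluted in 20% DMSO/saline and plated in duplicate, up to 20 μg/mL. Inoculum in cation-adjusted Mueller–Hinton broth, pH 7.3, set by OD630 to 5 × 10^5 CFU/mL. Incubated 16–20 h at 35 °C; 530 nm read before and after. IC50 is 50% growth inhibition; MIC is no detectable growth. MBC from clear wells subcultured on agar. Ciprofloxacin control.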

[11] = system: MRSA (ATCC33591); experiment: in vitro antibacterial activity; assay type: cell-based, methicillin-resistant Staphylococcus aureus; conditions: Staphylococcus aureus, ATCC33591|MRSA, read-out: MIC, MRSA
In short: as §3

[12] = system: M. intracellulare (ATCC23068); experiment: in vitro antibacterial activity, modified alamarBlue procedure; assay type: cell-based, Mycobacterium intracellulare; conditions: Mycobacterium intracellulare; for IC50: ATCC23068, read-out: IC50 (concentration that affords 50% growth inhibition), M. intracellulare; for MBC: ATCC23068, read-out: MBC (minimum bactericidal concentration), M. intracellulare; for MIC: ATCC23068, read-out: MIC, M. intracellulare
In short: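 Modified alamarBlue microplate method. Test compound serially diluted in 20% DMSO/saline, duplicate wells, up to 20 μg/mL. Inoculum 2.0 × 10^6 CFU/mL in Middlebrook 7H9 with OADC, pH 7.3, containing 5% alamarBlue. Incubated 70–74 h at 37 °C, 10% CO2; fluorescence 544ex/590em read before and after. MIC: no blue-to-pink change. MBC by subculturing blue wells on agar. Ciprofloxacin control.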

Row | Structure (SMILES) | IC50 [1] | IC50 [2] | cytotoxicity CTX [3] | P. berghei blood-schizontocidal activity (mice cured/treated) ([4]; 100 mg/kg/day × 4, oral) | IC50 [6] | IC90 [6] | IC50 [7] | MFC [7] | MIC [7] | IC50 [8] | MFC [8] | MIC [8] | IC50 [9] | MFC [9] | MIC [9] | IC50 [10] | MBC [10] | MIC [10] | MIC [11] | IC50 [12] | other results
1 | CCCCCCCCOc1c(OC)cc(NC(C)CCCN)c2nc(C(C)(C)C)ccc12 (centres unmarked) [compound 49, N^4-(2-tert-Butyl-6-methoxy-5-(octyloxy)quinolin-8-yl)pentane-1,4-diamine] | 0.053 µg/mL (≈ 0.119 µM) | 0.04 µg/mL (≈ 0.0902 µM) | NC (NC, not cytotoxic up to 4760 ng/mL (4.76 μg/mL)) | curative (6/6) | 5.2 µg/mL (≈ 11.7 µM) | > 40 µg/mL | 7.44 µg/mL (≈ 16.8 µM) | 10 µg/mL (≈ 22.5 µM) | 10 µg/mL (≈ 22.5 µM) | 2.15 µg/mL (≈ 4.85 µM) | 5 µg/mL (≈ 11.3 µM) | 5 µg/mL (≈ 11.3 µM) | > 20 µg/mL | > 20 µg/mL | > 20 µg/mL | 3.4 µg/mL (≈ 7.66 µM) | 10 µg/mL (≈ 22.5 µM) | 5 µg/mL (≈ 11.3 µM) | 5 µg/mL (≈ 11.3 µM) | 7.43 µg/mL (≈ 16.7 µM) | P. berghei blood-schizontocidal activity (mice cured/treated) ([4]; 10 mg/kg/day × 4, oral): active (4/6); P. berghei blood-schizontocidal activity (mice cured/treated) ([4]; 25 mg/kg/day × 4, oral): curative (6/6); P. berghei blood-schizontocidal activity (mice cured/treated) ([4]; 50 mg/kg/day × 4, oral): curative (6/6); P. yoelii nigeriensis blood-schizontocidal activity (mice cured/treated) ([5]; 25 mg/kg/day × 4, oral): inactive (0/6); P. yoelii nigeriensis blood-schizontocidal activity (mice cured/treated) ([5]; 50 mg/kg/day × 4, oral): active (3/6); P. yoelii nigeriensis blood-schizontocidal activity (mice cured/treated) ([5]; 100 mg/kg/day × 4, oral): active (4/6); MBC [12]: 20 µg/mL (≈ 45.1 µM); MIC [12]: 10 µg/mL (≈ 22.5 µM)
2 | CCCCCCOc1c(OC)cc(NC(C)CCCN)c2nc(C(C)(C)C)ccc12 (centres unmarked) [compound 47, N^4-(2-tert-Butyl-5-(hexyloxy)-6-methoxyquinolin-8-yl)pentane-1,4-diamine] | 0.042 µg/mL (≈ 0.101 µM) | 0.042 µg/mL (≈ 0.101 µM) | NC (NC, not cytotoxic up to 4760 ng/mL (4.76 μg/mL)) | curative (6/6) | 4.6 µg/mL (≈ 11.1 µM) | > 40 µg/mL | 15.4 µg/mL (≈ 37.2 µM) | 20 µg/mL (≈ 48.1 µM) | 20 µg/mL (≈ 48.1 µM) | 2.97 µg/mL (≈ 7.15 µM) | 5 µg/mL (≈ 12 µM) | 5 µg/mL (≈ 12 µM) | > 20 µg/mL | > 20 µg/mL | > 20 µg/mL | 2.77 µg/mL (≈ 6.66 µM) | 5 µg/mL (≈ 12 µM) | 5 µg/mL (≈ 12 µM) | 5 µg/mL (≈ 12 µM) | 6.3 µg/mL (≈ 15.2 µM) | P. falciparum (W2) IC50 ([2]; CQ-resistant W2 strain, 72 h): 0.04 µg/mL; P. berghei blood-schizontocidal activity (mice cured/treated) ([4]; 10 mg/kg/day × 4, oral): active (5/6); P. berghei blood-schizontocidal activity (mice cured/treated) ([4]; 25 mg/kg/day × 4, oral): curative (6/6); P. berghei blood-schizontocidal activity (mice cured/treated) ([4]; 50 mg/kg/day × 4, oral): curative (6/6); P. yoelii nigeriensis blood-schizontocidal activity (mice cured/treated) ([5]; 25 mg/kg/day × 4, oral): inactive (0/6); P. yoelii nigeriensis blood-schizontocidal activity (mice cured/treated) ([5]; 50 mg/kg/day × 4, oral): cured 100% mice; also recorded: curative (6/6); P. yoelii nigeriensis blood-schizontocidal activity (mice cured/treated) ([5]; 100 mg/kg/day × 4, oral): curative (6/6); MBC [12]: 10 µg/mL (≈ 24.1 µM); MIC [12]: 10 µg/mL (≈ 24.1 µM)
3 | CCCCCCCCOc1c(OC)cc(NC(C)CCCNC(=O)C(N)Cc2ccccc2)c2nc(C(C)(C)C)ccc12 (centres unmarked) [compound 121, 2-Amino-N-(4-(2-tert-butyl-6-methoxy-5-(octyloxy)quinolin-8-ylamino)pentyl)-3-phenylpropanamide] | > 4.76 µg/mL | > 4.76 µg/mL | NC (NC, not cytotoxic up to 4760 ng/mL (4.76 μg/mL)) | 100% cure and curative (6/6) | 11.8 µg/mL (≈ 20 µM) | 28.7 µg/mL (≈ 48.5 µM) | > 20 µg/mL | > 20 µg/mL | > 20 µg/mL | 17.3 µg/mL (≈ 29.3 µM) | > 20 µg/mL | > 20 µg/mL | > 20 µg/mL | > 20 µg/mL | > 20 µg/mL | 7.79 µg/mL (≈ 13.2 µM) | > 20 µg/mL | > 20 µg/mL | > 20 µg/mL | > 20 µg/mL | P. berghei blood-schizontocidal activity (mice cured/treated) ([4]; 25 mg/kg/day × 4, oral): inactive (0/6); P. berghei blood-schizontocidal activity (mice cured/treated) ([4]; 50 mg/kg/day × 4, oral): suppressive activity; also recorded: active (3/6); MBC [12]: > 20 µg/mL; MIC [12]: > 20 µg/mL
4 | CCCCCOc1c(OC)cc(NC(C)CCCN)c2nc(C(C)(C)C)ccc12 (centres unmarked) [compound 46, N^4-(2-tert-Butyl-6-methoxy-5-(pentyloxy)quinolin-8-yl)pentane-1,4-diamine] | 0.02 µg/mL (≈ 0.0498 µM) | 0.022 µg/mL (≈ 0.0548 µM) | NC (NC, not cytotoxic up to 4760 ng/mL (4.76 μg/mL)) | curative (6/6) | 32 µg/mL (≈ 79.7 µM) | > 40 µg/mL | > 20 µg/mL | > 20 µg/mL | > 20 µg/mL | > 20 µg/mL | > 20 µg/mL | > 20 µg/mL | > 20 µg/mL | > 20 µg/mL | > 20 µg/mL | 9.04 µg/mL (≈ 22.5 µM) | > 20 µg/mL | > 20 µg/mL | > 20 µg/mL | > 20 µg/mL | P. berghei blood-schizontocidal activity (mice cured/treated) ([4]; 10 mg/kg/day × 4, oral): active (4/6); P. berghei blood-schizontocidal activity (mice cured/treated) ([4]; 25 mg/kg/day × 4, oral): curative (6/6); P. berghei blood-schizontocidal activity (mice cured/treated) ([4]; 50 mg/kg/day × 4, oral): curative (6/6); P. yoelii nigeriensis blood-schizontocidal activity (mice cured/treated) ([5]; 25 mg/kg/day × 4, oral): active (4/6); P. yoelii nigeriensis blood-schizontocidal activity (mice cured/treated) ([5]; 50 mg/kg/day × 4, oral): curative (6/6); P. yoelii nigeriensis blood-schizontocidal activity (mice cured/treated) ([5]; 100 mg/kg/day × 4, oral): cured 100% mice; also recorded: curative (6/6); MBC [12]: > 20 µg/mL; MIC [12]: > 20 µg/mL
5 | CCCCCOc1c(OC)cc(NC(C)CCCN)c2nc(C(C)(C)C)cc(C)c12 (centres unmarked) [compound 51, N^4-(5-Pentyloxy-2-tert-butyl-6-methoxy-4-methylquinolin-8-yl)pentane-1,4-diamine] | 4.5 µg/mL (≈ 10.8 µM) | 3.8 µg/mL (≈ 9.14 µM) | NC (NC, not cytotoxic up to 4760 ng/mL (4.76 μg/mL)) | inactive (0/6) | 16.2 µg/mL (≈ 38.9 µM) | 23.9 µg/mL (≈ 57.4 µM) | > 20 µg/mL | > 20 µg/mL | > 20 µg/mL | 4.45 µg/mL (≈ 10.7 µM) | 20 µg/mL (≈ 48.1 µM) | 20 µg/mL (≈ 48.1 µM) | > 20 µg/mL | > 20 µg/mL | > 20 µg/mL | 18.9 µg/mL (≈ 45.5 µM) | > 20 µg/mL | > 20 µg/mL | 20 µg/mL (≈ 48.1 µM) | 10.8 µg/mL (≈ 25.9 µM) | MBC [12]: 20 µg/mL (≈ 48.1 µM); MIC [12]: 20 µg/mL (≈ 48.1 µM)
